Published values collected from several papers.
Protocols differ between the studies behind these lines.
SLC47A2: Multidrug and toxin extrusion protein 2 (SLC47A2, Homo sapiens, UniProt Q86VL8)
BCKDK: Branched-chain alpha-ketoacid dehydrogenase kinase (BCKDK, Homo sapiens, UniProt O14874)
OPRM1: Mu-type opioid receptor (OPRM1, Homo sapiens, UniProt P35372)
PDE8A: High affinity cAMP-specific and IBMX-insensitive 3',5'-cyclic phosphodiesterase 8A (PDE8A, Homo sapiens, UniProt O60658)
murD: UDP-N-acetylmuramoylalanine--D-glutamate ligase (murD, Escherichia coli K-12, UniProt P14900)
YES1: Tyrosine-protein kinase Yes (YES1, Homo sapiens, UniProt P07947)
ALOX5: Polyunsaturated fatty acid 5-lipoxygenase (ALOX5, Homo sapiens, UniProt P09917)
PTPN7: Tyrosine-protein phosphatase non-receptor type 7 (PTPN7, Homo sapiens, UniProt P35236)

Structure (SMILES) | target | test | test system | conditions | IC50 [µM]
CN/C(=N/CCSCc1nc[nH]c1C)NC#N | SLC47A2 | transporter uptake, inhibitor, radiometric | HEK293 | 5 min, pH 8.5 | 3.6
CCCCC1=NC2(CCCC2)C(=O)N1Cc1ccc(-c2ccccc2-c2nnn[nH]2)cc1 | BCKDK | enzyme activity, inhibitor |  |  | 32.9
CNC(=O)c1cc2c(Oc3ccc(NC(=O)C4(C(=O)Nc5ccc(F)cc5)CC4)cc3)ccnc2cc1OC | Tyrosine-protein kinase Srms (SRMS, Homo sapiens, UniProt Q9H3Y6) | enzyme activity, inhibitor, radiometric |  |  | 0.01
CCCCc1ncc(/C=C(\Cc2cccs2)C(=O)O)n1Cc1ccc(C(=O)O)cc1 | BCKDK | enzyme activity, inhibitor |  |  | 76.4
CCCC[C@H](NC(=O)[C@H](C)c1c(C)[nH]c2ccc(O)cc12)c1ncc(-c2cc3ccccc3nc2OC)[nH]1 | OPRM1 | cell-free assay |  |  | 4.61
COc1cc(C[C@H]2C(=O)OC[C@@H]2Cc2ccc(OC)c(OC)c2)ccc1O | PDE8A | enzyme activity, inhibitor |  |  | > 20
CC1=CC[C@H]2[C@@H]([C@@H]1CC[C@H]1[C@]3(C)CC[C@H](O)C(C)(C)O[C@H]3CC[C@]1(C)O)C(C)(C)CC[C@]2(C)O | ATP-dependent translocase ABCB1 (ABCB1, Homo sapiens, UniProt P08183) | transporter efflux, inhibitor, fluorescence | KB-V1 | 10 min | 50 to 100
COc1ccc(C2=NN(C3CCCCCC3)C(=O)[C@@H]3CC=CC[C@H]23)cc1-c1ccc(C(N)=O)cc1 (relative stereo) | PDE8A | enzyme activity, inhibitor |  |  | > 10
O=C(Nc1ccccc1C=NNS(=O)(=O)c1ccc2ccccc2c1)c1cc([N+](=O)[O-])cc([N+](=O)[O-])c1 | murD | enzyme activity, inhibitor, absorbance |  |  | 49
Cc1cnc(-c2ccc(-c3ccc(NC(=O)Nc4c(F)cc(F)cc4F)cc3F)c3c2C(=O)NC3)[nH]1 | YES1 | enzyme activity, inhibitor |  |  | 0.0045
CCCCCc1cc(O)c(C/C=C(\C)CCC=C(C)C)c(O)c1 | ALOX5 | enzyme activity, inhibitor |  |  | 0.7
CCCc1nc2c(C)cc(-c3nc4ccccc4n3C)cc2n1Cc1ccc(-c2ccccc2C(=O)O)cc1 | BCKDK | enzyme activity, inhibitor |  |  | > 300
COc1cc(/C=C2\SC(=O)NC2=O)cc(F)c1OCCNc1nc2c(cnn2C2CCCC2)c(=O)[nH]1 | PDE8A | enzyme activity, inhibitor |  |  | 0.091
O=C(O)C(=O)CC(=O)c1cccc(N(Cc2ccccc2)Cc2ccccc2)c1 | PTPN7 | enzyme activity, inhibitor, absorbance |  | pH 7 | 87
N#Cc1ccc(COc2ccccc2C=NNS(=O)(=O)c2ccc3ccccc3c2)cc1 | murD | enzyme activity, inhibitor, absorbance |  |  | 62
CC(C)c1cccc2c(/C=C/c3ccccc3)cc(-c3ccc(-c4ccc(C(=O)O)cc4)[nH]3)nc12 | Retinoic acid receptor gamma (RARG, Homo sapiens, UniProt P13631) | reporter gene, antagonist |  |  | > 3.3
CCc1cc(/C(C)=N/OCc2ccc(C3CCCCC3)c(C(F)(F)F)c2)ccc1CN1CC(C(=O)O)C1 | Cytochrome P450 2A6 (CYP2A6, Homo sapiens, UniProt P11509) | enzyme activity, inhibitor | human, liver microsomes | 20 min | > 1.1
CCCCc1nc(C)c(CC(=S)N(C)C)c(=O)n1Cc1ccc(-c2ccccc2-c2nnn[nH]2)cc1 | BCKDK | enzyme activity, inhibitor |  |  | 51.9

Structure (SMILES) | target | test | test system | conditions | IC50 [µM]
O=C(Nc1ccc(C=NNS(=O)(=O)c2ccc3ccccc3c2)cc1)c1ccccc1Br | murD | enzyme activity, inhibitor, absorbance |  |  | 55
CN(C)CCC=C1c2ccccc2CCc2ccccc21 | SLC47A2 | transporter uptake, inhibitor, radiometric | HEK293 | 5 min | > 500
CC[C@H](C)[C@H](NC(C)=O)C(=O)N[C@@H](CCC(=O)O)C(=O)N[C@H](C(=O)N[C@H](C=O)CC(=O)O)[C@@H](C)O | Caspase-5 (CASP5, Homo sapiens, UniProt P51878) | enzyme activity, inhibitor |  |  | 0.00644
Cc1ccc(-c2cc(-c3ccc(-c4ccc(C(=O)O)cc4)[nH]3)nc3c(C(C)C)cccc23)cc1 | Retinoic acid receptor beta (RARB, Homo sapiens, UniProt P10826) | reporter gene, antagonist |  |  | > 3.3
CN[C@H]1CC[C@@H](c2ccc(Cl)c(Cl)c2)c2ccccc21 | PTPN7 | enzyme activity, inhibitor, fluorescence |  |  | 110
C=C(C)[C@@H]1CCC(C)=C[C@H]1c1c(O)cc(CCCCC)cc1O | ALOX5 | enzyme activity, inhibitor |  |  | 4.3
CCCC[C@@H](C(=O)N[C@@H](CC(=O)O)C(=O)N(C)[C@@H](Cc1ccccc1)C(N)=O)N(C)C(=O)[C@H](Cc1c[nH]c2ccccc12)NC(=O)CNC(=O)[C@H](Cc1ccc(O)cc1)NC(=O)[C@H](C)NC(=O)[C@@H](CCC(=O)O)NC(=O)CN1CCN(CC(=O)O)CCN(CC(=O)O)CCN(CC(=O)O)CC1 | Gastrin/cholecystokinin type B receptor (Rattus norvegicus, UniProt P30553) | ligand displacement, radioligand |  |  | 0.00453
COC(=O)[C@]1(O)C[C@@H](O)[C@@H](O)[C@H](OC(=O)/C=C/c2ccc(O)c(O)c2)C1 | Histone deacetylase 8 (HDAC8, Homo sapiens, UniProt Q9BY41) | enzyme activity, inhibitor |  |  | 8.22
C=C(C)[C@@H]1CCC(C)=C[C@H]1c1c(O)cc(CCC)cc1O | ALOX5 | enzyme activity, inhibitor |  |  | 4.9
CCCCCCCc1ccc(CCc2cccc(O)c2C(=O)O)cc1 | Histone acetyltransferase KAT2B (KAT2B, Homo sapiens, UniProt Q92831) | enzyme activity, inhibitor, radiometric |  |  | > 200
CCCc1nc(C(C)(C)O)c(C(=O)O)n1Cc1ccc(-c2ccccc2-c2nnn[nH]2)cc1 | BCKDK | enzyme activity, inhibitor |  |  | 198
C=CC(=O)Nc1cc(Nc2nccc(Nc3cc(Cl)c(F)cc3C(C)(C)O)n2)c(OC)cc1N1CC[C@@H](N(C)C)C1 | YES1 | enzyme activity, inhibitor |  | with preincubation | 2.9
CC/C=C\C/C=C\C/C=C\C/C=C\C/C=C\CCCC(=O)O | DNA polymerase (POLA1, Bos taurus, UniProt A0AAA9TD94) | enzyme activity, inhibitor |  |  | 32.1
O=C1c2ccccc2-c2cccc3cccc1c23 | PTPN7 | enzyme activity, inhibitor, fluorescence |  |  | 35
CCOCc1nc(O)c(-c2nnc(Cc3ccc(Cl)cn3)o2)c(O)c1-c1c(OC)cccc1OC | OPRM1 | ligand displacement, radioligand |  |  | > 30
CN1CCN(c2ccc(Nc3ncc4cc(C#N)c(=O)n(C5CCCC5)c4n3)cc2)CC1 | Serine/threonine-protein kinase PLK2 (PLK2, Homo sapiens, UniProt Q9NYY3) | enzyme activity, inhibitor |  |  | 2.17
O=C(NO)c1ccc(NC(=O)C2(c3ccccc3)CCCC2)c(F)c1 | Histone deacetylase 1 (HDAC1, Homo sapiens, UniProt Q13547) | enzyme activity, inhibitor |  |  | 0.181
